Laboratory results taken from ChEMBL document CHEMBL4177770, “Discovery of MK-6169, a Potent Pan-Genotype Hepatitis C Virus NS5A Inhibitor with Optimized Activity against Common Resistance-Associated Substitutions” (J Med Chem, 2018).
Substitutions are numbered along the chain they refer to.

What was measured:
[1] = Cmax in Beagle dog at 5 mg/kg, po by LC/MS method; type: ADME, organism-based, Canis lupus familiaris; design: dose 5 mg/kg, route oral; settings: in vivo
How it was run: (§1)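 Beagle dogs, two animals per dosing group. Oral dose was given in 10% TWEEN. Blood was collected and spun to plasma, and plasma compound levels were measured by LC/MS.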

[2] = Clearance in Beagle dog at 1 mg/kg, iv by LC/MS method; type: ADME, organism-based, Canis lupus familiaris; settings: in vivo
How it was run: (§2)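 Beagle dogs, two animals per group, dosed IV at 1 mg/kg in 60% PEG200. Plasma was prepared from collected blood by centrifugation, and compound was quantified by LC/MS.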

[3] = Cmax in Wistar Han rat at 10 mg/kg, po by LC/MS method; type: ADME, organism-based; design: dose 10 mg/kg, route oral; settings: in vivo
How it was run: (§3)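 Male Wistar Han rats, two per dosing group, dosed orally at 10 mg/kg in 10% TWEEN. Plasma was separated from collected blood by centrifugation and analysed by LC/MS.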

[4] = biological target: T1, Nonstructural protein 5A (Hepatitis C virus) (UniProt Q5L478); experiment: Inhibition of NS5A in HCV genotype 1b infected in HuH7 replicon cells assessed as decrease in viral replication after 3 days by RT-PCR method; type: cell-based; settings: Hepatitis C virus subtype 1b
T1 sequence (whole entry): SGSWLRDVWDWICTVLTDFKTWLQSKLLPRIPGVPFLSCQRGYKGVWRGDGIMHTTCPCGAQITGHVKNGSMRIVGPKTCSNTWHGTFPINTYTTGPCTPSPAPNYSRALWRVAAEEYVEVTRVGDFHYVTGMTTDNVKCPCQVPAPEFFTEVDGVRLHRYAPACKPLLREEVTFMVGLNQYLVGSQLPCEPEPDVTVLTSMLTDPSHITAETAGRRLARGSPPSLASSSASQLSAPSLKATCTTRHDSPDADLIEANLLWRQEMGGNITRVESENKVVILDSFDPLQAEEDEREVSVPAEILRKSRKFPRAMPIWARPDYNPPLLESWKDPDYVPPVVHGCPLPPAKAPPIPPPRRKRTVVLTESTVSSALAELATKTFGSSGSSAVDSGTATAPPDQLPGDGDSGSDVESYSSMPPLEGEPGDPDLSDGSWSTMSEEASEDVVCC

[5] = biological target: T1, Nonstructural protein 5A (Hepatitis C virus); experiment: Inhibition of NS5A in HCV genotype 3a infected in HuH7 replicon cells assessed as decrease in viral replication after 3 days by RT-PCR method; type: cell-based; settings: Hepatitis C virus subtype 3a
[6] = Cmax in Wistar Han rat at 100 mg/kg, po by LC/MS method; type: ADME, organism-based; design: dose 100 mg/kg, route oral; settings: in vivo
How it was run: (§4)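 Single rising oral dose study in fed male Wistar Han rats, dosed PO in 10% TWEEN at the indicated doses. Plasma was obtained by centrifuging the blood, and compound levels were determined by LC/MS.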

[7] = Drug level in Wistar Han rat at 10 mg/kg, po measured at 24 hrs by LC/MS method; type: ADME, organism-based; settings: in vivo, read-out: Drug uptake; how it was run: as §3
[8] = AUC in Beagle dog at 5 mg/kg, po by LC/MS method; type: ADME, organism-based, Canis lupus familiaris; settings: in vivo; how it was run: as §1
[9] = Tmax in Wistar Han rat at 100 mg/kg, po by LC/MS method; type: ADME, organism-based; settings: in vivo; how it was run: as §4
[10] = AUC in Wistar Han rat at 100 mg/kg, po by LC/MS method; type: ADME, organism-based; settings: in vivo; how it was run: as §4
[11] = biological target: T1, Nonstructural protein 5A (Hepatitis C virus); experiment: Inhibition of NS5A L31M mutant in HCV genotype 2b infected in HuH7 replicon cells assessed as decrease in viral replication after 3 days by RT-PCR method; type: cell-based; settings: Hepatitis C virus subtype 2b
[12] = Drug level in Beagle dog at 5 mg/kg, po measured at 24 hrs by LC/MS method; type: ADME, organism-based, Canis lupus familiaris; settings: in vivo, read-out: Drug uptake; how it was run: as §1
[13] = Oral bioavailability in Wistar Han rat at 10 mg/kg by LC/MS method; type: ADME, organism-based; settings: in vivo; how it was run: as §3
[14] = MRT in Wistar Han rat at 300 mg/kg, po by LC/MS method; type: ADME, organism-based; settings: in vivo; how it was run: as §4
[15] = Half life in Wistar Han rat at 2 mg/kg, iv by LC/MS method; type: ADME, organism-based; settings: in vivo
How it was run: (§5)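 Male Wistar Han rats, two per group, dosed IV at 2 mg/kg in 60% PEG200. Plasma was obtained by centrifuging the blood, and compound concentrations were measured by LC/MS.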

[16] = Oral bioavailability in Beagle dog at 5 mg/kg by LC/MS method; type: ADME, organism-based, Canis lupus familiaris; settings: in vivo; how it was run: as §1
[17] = Tmax in Wistar Han rat at 300 mg/kg, po by LC/MS method; type: ADME, organism-based; settings: in vivo; how it was run: as §4
[18] = Tmax in Wistar Han rat at 10 mg/kg, po by LC/MS method; type: ADME, organism-based; settings: in vivo; how it was run: as §3
[19] = MRT in Wistar Han rat at 10 mg/kg, po by LC/MS method; type: ADME, organism-based; settings: in vivo; how it was run: as §3
[20] = Drug level in Wistar Han rat at 300 mg/kg, po measured at 24 hrs by LC/MS method; type: ADME, organism-based; settings: in vivo, read-out: Drug uptake; how it was run: as §4
[21] = Drug level in Wistar Han rat at 100 mg/kg, po measured at 24 hrs by LC/MS method; type: ADME, organism-based; settings: in vivo, read-out: Drug uptake; how it was run: as §4
[22] = system: T2, Nonstructural protein 5A (Hepatitis C virus), Q5L478 [Y93H]; experiment: Inhibition of NS5A Y93H mutant in HCV genotype 1a infected in HuH7 replicon cells assessed as decrease in viral replication after 3 days by RT-PCR method; type: cell-based; settings: Hepatitis C virus subtype 1a
T2 sequence (whole entry): T1 sequence (whole entry) with Y93H

[23] = biological target: T1, Nonstructural protein 5A (Hepatitis C virus); experiment: Inhibition of NS5A in HCV genotype 4a infected in HuH7 replicon cells assessed as decrease in viral replication after 3 days by RT-PCR method; type: cell-based; settings: Hepatitis C virus subtype 4a
[24] = biological target: T1, Nonstructural protein 5A (Hepatitis C virus); experiment: Inhibition of NS5A L31V mutant in HCV genotype 1a infected in HuH7 replicon cells assessed as decrease in viral replication after 3 days by RT-PCR method; type: cell-based; settings: Hepatitis C virus subtype 1a
[25] = AUC in Wistar Han rat at 10 mg/kg, po by LC/MS method; type: ADME, organism-based; settings: in vivo; how it was run: as §3
[26] = AUC in Wistar Han rat at 300 mg/kg, po by LC/MS method; type: ADME, organism-based; settings: in vivo; how it was run: as §4
[27] = Half life in Beagle dog at 1 mg/kg, iv by LC/MS method; type: ADME, organism-based, Canis lupus familiaris; settings: in vivo; how it was run: as §2
[28] = MRT in Wistar Han rat at 100 mg/kg, po by LC/MS method; type: ADME, organism-based; settings: in vivo; how it was run: as §4
[29] = Clearance in Wistar Han rat at 2 mg/kg, iv by LC/MS method; type: ADME, organism-based; settings: in vivo; how it was run: as §5
[30] = Cmax in Wistar Han rat at 300 mg/kg, po by LC/MS method; type: ADME, organism-based; design: dose 300 mg/kg, route oral; settings: in vivo; how it was run: as §4
[31] = biological target: T1, Nonstructural protein 5A (Hepatitis C virus); experiment: Inhibition of NS5A in HCV genotype 1a infected in HuH7 replicon cells assessed as decrease in viral replication after 3 days by RT-PCR method; type: cell-based; settings: Hepatitis C virus subtype 1a
[32] = system: Hepatitis C virus subtype 1a; experiment: Resistance ratio of EC90 for NS5A L31V mutant in HCV genotype 1a infected in HuH7 replicon cells to EC90 for NS5A in HCV genotype 1a infected in HuH7 replicon cells; type: cell-based
[33] = Resistance ratio of EC90 for NS5A in HCV genotype 4a infected in HuH7 replicon cells to EC90 for NS5A in HCV genotype 1a infected in HuH7 replicon cells; type: cell-based
[34] = system: Hepatitis C virus subtype 1a; experiment: Resistance ratio of EC90 for NS5A Y93H mutant in HCV genotype 1a infected in HuH7 replicon cells to EC90 for NS5A in HCV genotype 1a infected in HuH7 replicon cells; type: cell-based
[35] = Resistance ratio of EC90 for NS5A in HCV genotype 3a infected in HuH7 replicon cells to EC90 for NS5A in HCV genotype 1a infected in HuH7 replicon cells; type: cell-based
[36] = Resistance ratio of EC90 for NS5A in HCV genotype 1b infected in HuH7 replicon cells to EC90 for NS5A in HCV genotype 1a infected in HuH7 replicon cells; type: cell-based
[37] = Resistance ratio of EC90 for NS5A L31M mutant in HCV genotype 2b infected in HuH7 replicon cells to EC90 for NS5A in HCV genotype 1a infected in HuH7 replicon cells; type: cell-based

Structure (SMILES)	Cmax [1] [nM]	clearance [2] [mL/min/kg]	Cmax [3] [nM]	EC90 [4] [pM]	EC90 [5] [pM]	EC90 [11] [nM]	bioavailability [13] [%]	half-life [15] [min]	EC90 [22] [nM]	EC90 [23] [pM]	EC90 [24] [pM]	AUC [25] [µM·h]	clearance [29] [mL/min/kg]	EC90 [31] [pM]	Ratio [32]	Ratio [33]	Ratio [34]	Ratio [35]	Ratio [36]	Ratio [37]	other results
COC(=O)N[C@H](C(=O)N1CCC[C@H]1c1ncc(-c2cc(F)c3c(c2)O[C@@H](c2ccc(C4CC4)s2)n2c-3cc3cc(-c4cnc([C@@H]5CCCN5C(=O)[C@@H](NC(=O)OC)C5C[C@@H](C)O[C@H](C)C5)[nH]4)ccc32)[nH]1)C(C)C (some centres undefined)	640	2.6	50 to 119	4	7	0.012	6.3	216	0.015	7	4	0.31 to 0.93	11	4							Cmax [6]: 240 nM; concentration at 24 h [7]: 1 to 4 nM; AUC [8]: 5.05 µM·h; Tmax [9]: 3 h; AUC [10]: 2.07 µM·h; concentration at 24 h [12]: 87 nM; MRT [14]: 9.3 h; bioavailability [16]: 18.7%; Tmax [17]: 7 h; Tmax [18]: 3 h; MRT [19]: 6 h; concentration at 24 h [20]: 29 nM; concentration at 24 h [21]: 9 nM; AUC [26]: 5.58 µM·h; half-life [27]: 678 min; MRT [28]: 7.6 h; Cmax [30]: 510 nM
COC(=O)N[C@H](C(=O)N1CCC[C@H]1c1ncc(-c2cc(F)c3c(c2)O[C@@H](c2ccc(C4CC4)s2)n2c-3cc3cc(-c4cnc([C@@H]5CCCN5C(=O)[C@@H](NC(=O)OC)C5C[C@@H](C)O[C@@H](C)C5)[nH]4)ccc32)[nH]1)C(C)C (some centres undefined)	330	3	67 to 80	4	8	0.025	5.9	306	0.027	7	5	0.33 to 0.92	11	4							Cmax [6]: 220 nM; concentration at 24 h [7]: 3 to 5 nM; AUC [8]: 2.42 µM·h; Tmax [9]: 2 h; AUC [10]: 1.95 µM·h; concentration at 24 h [12]: 11 nM; MRT [14]: 11 h; bioavailability [16]: 8.5%; Tmax [17]: 6 h; Tmax [18]: 4 h; MRT [19]: 9 h; concentration at 24 h [20]: 40 nM; concentration at 24 h [21]: 27 nM; AUC [26]: 4.08 µM·h; half-life [27]: 432 min; MRT [28]: 17 h; Cmax [30]: 390 nM
COC(=O)N[C@H](C(=O)N1CCC[C@H]1c1ncc(-c2cc(F)c3c(c2)O[C@@H](c2ccc4c(c2)CCCO4)n2c-3cc3cc(-c4cnc([C@@H]5CCCN5C(=O)[C@@H](NC(=O)OC)C5CCOCC5)[nH]4)ccc32)[nH]1)C(C)C				3	9	1.07			0.356	6	7			5	< 10	< 10	< 10	< 10	< 10	< 10	
COC(=O)N[C@H](C(=O)N1CCC[C@H]1c1ncc(-c2cc(F)c3c(c2)O[C@@H](c2ccc4c(c2)OCCC4)n2c-3cc3cc(-c4cnc([C@@H]5CCCN5C(=O)[C@@H](NC(=O)OC)C5CCOCC5)[nH]4)ccc32)[nH]1)C(C)C			32	6	8	0.019	0.8	192	0.035	7	5	0.13	11	4	< 10	< 10	< 10	< 10	< 10	< 10	
COC(=O)N[C@H](C(=O)N1CCC[C@H]1c1ncc(-c2cc(F)c3c(c2)O[C@@H](c2cc4c(s2)CCC4)n2c-3cc3cc(-c4cnc([C@@H]5CCCN5C(=O)[C@@H](NC(=O)OC)C5CCOCC5)[nH]4)ccc32)[nH]1)C(C)C				5	22	0.064			0.039	4	13			5	< 10	< 10	< 10	< 10	< 10	< 10	
COC(=O)N[C@H](C(=O)N1CCC[C@H]1c1ncc(-c2cc(F)c3c(c2)O[C@@H](c2ccc(C(F)(F)F)s2)n2c-3cc3cc(-c4cnc([C@@H]5CCCN5C(=O)[C@@H](NC(=O)OC)C5CCOCC5)[nH]4)ccc32)[nH]1)C(C)C				5	6	0.01			0.023	3	5			3	< 10	< 10	< 10	< 10	< 10	< 10	
